In ChEMBL document CHEMBL1137754, “Inhibitors of potassium channels KV1.3 and IK-1 as immunosuppressants” (Bioorg Med Chem Lett, 2009):
Activity calls are given as the source filed them. The calls are words filed in the database; no cut-off is given here.

Legend:
HaCaT [1] = experiment: Inhibition of human HaCaT cell proliferation after 48 hrs; type: functional, cell-based
How it was run: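 HaCaT keratinocytes were seeded in KBM/10% FCS and held 24 h at 37 °C. Compounds diluted in KBM/FCS (final 1% DMSO) were added in triplicate and incubated 48 h.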

PBMC [2] = experiment: Immunosuppressant activity in human effector memory T cells of PBMC assessed as inhibition of anti-CD3 antibody-induced cell proliferation by ELISA in presence of 5 uM Kv1.3-blocker PAP1; type: functional, cell-based
How it was run: (§1)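 T_EM fraction of PBMCs stimulated with anti-CD3 antibody; proliferation dose–response curves for one channel blocker were run against a fixed background of a blocker of the other channel (IK-1 blocker, or 5 µM PAP-1 for Kv1.3). The read-out was EC50.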

[3] = molecular target: T1, Potassium voltage-gated channel subfamily A member 3 (Homo sapiens, UniProt P22001); experiment: Inhibition of cloned Kv1.3 channel expressed in mammalian cells by whole cell patch clamp assay; type: cell-based
How it was run: (§2)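 Whole-cell patch clamp recording, n ≥ 2 individual experiments per compound concentration using different cells. Dose–response curves used four or more concentrations.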

PBMC [4] = experiment: Immunosuppressant activity in human effector memory T cells of PBMC assessed as inhibition of anti-CD3 antibody-induced cell proliferation by ELISA; type: functional, cell-based
[5] = molecular target: T1, Potassium voltage-gated channel subfamily A member 3; experiment: Inhibition of cloned Kv1.3 channel expressed in mammalian cells at 2 uM by whole cell patch clamp assay; type: cell-based; how it was run: as §2
Mus musculus = experiment: Antiinflammatory activity against oxazolone-induced delayed type hypersensitivity in mouse assessed as reduction in ear swelling at 1%, topically applied 30 mins post oxazolone challenge; type: functional; set-up: scale not given: the % may be the effect or the level left
How it was run: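 Mouse DTH ear-swelling model with oxazolone sensitization and challenge. A single topical dose at 1% in ethanol–DMSO 4:1 was applied 30 min after challenge. The read-out was ear swelling relative to a vehicle-treated group. Protopic (0.1%) served as positive control. Values are means of n = 5 animals per group.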

[6] = (§3) Cytotoxicity against human HaCaT cells; type: cell-based; conditions: HaCaT cells, read-out: LD50 (the source's name)
[7] = Cytotoxicity against human effector memory T cells of PBMC; type: cell-based, T-cell; conditions: effector memory T cells from PBMC, read-out: LD50 (the source's name)
[8] = molecular target: Intermediate conductance calcium-activated potassium channel protein 4 (Homo sapiens, UniProt O15554); experiment: Inhibition of human cloned IK1 expressed in african green monkey COS7 cells by whole cell patch clamp assay; type: cell-based, COS-7
[9] = molecular target: T1, Potassium voltage-gated channel subfamily A member 3; experiment: Inhibition of cloned Kv1.3 channel expressed in mammalian cells at 20 uM by whole cell patch clamp assay
[10] = molecular target: T1, Potassium voltage-gated channel subfamily A member 3; experiment: Inhibition of cloned Kv1.3 channel expressed in mammalian cells at 20 uM by whole cell patch clamp assay; type: cell-based; how it was run: as §2
HaCaT [11] = experiment: as §3; type: cell-based; conditions: hacat
[12] = Cytotoxicity against human effector memory T cells of PBMC up to 50 uM; type: cell-based
HaCaT [13] = experiment: Cytotoxicity against human HaCaT cells up to 50 uM; type: cell-based
PBMC [14] = experiment: Immunosuppressant activity in human effector memory T cells of PBMC assessed as inhibition of anti-CD3 antibody-induced cell proliferation by ELISA in presence of 5 uM IK1-blocker 5-(4-Chloro-benzenesulfonyl)-5,6-dihydro-dibenzo[b,d]azepin-7-one; type: functional, cell-based; how it was run: as §1
PBMC [15] = experiment: Immunosuppressant activity in human effector memory T cells of PBMC assessed as inhibition of anti-CD3 antibody-induced cell proliferation by ELISA in presence of 5 uM IK1-blocker 5-(Toluene-4-sulfonyl)-5,6-dihydro-dibenzo[b,d]azepin-7-one; type: functional, cell-based; how it was run: as §1
PBMC [16] = experiment: Immunosuppressant activity in human effector memory T cells of PBMC assessed as inhibition of anti-CD3 antibody-induced cell proliferation by ELISA in presence of 16.7 uM IK1-blocker 5-(4-Chloro-benzenesulfonyl)-5,6-dihydro-dibenzo[b,d]azepin-7-one; type: functional, cell-based; how it was run: as §1
PBMC [17] = experiment: Immunosuppressant activity in human effector memory T cells of PBMC assessed as inhibition of anti-CD3 antibody-induced cell proliferation by ELISA in presence of 5 uM IK1-blocker TRAM34; type: functional, cell-based; how it was run: as §1

Sequence of Intermediate conductance calcium-activated potassium channel protein 4 (O15554 whole entry): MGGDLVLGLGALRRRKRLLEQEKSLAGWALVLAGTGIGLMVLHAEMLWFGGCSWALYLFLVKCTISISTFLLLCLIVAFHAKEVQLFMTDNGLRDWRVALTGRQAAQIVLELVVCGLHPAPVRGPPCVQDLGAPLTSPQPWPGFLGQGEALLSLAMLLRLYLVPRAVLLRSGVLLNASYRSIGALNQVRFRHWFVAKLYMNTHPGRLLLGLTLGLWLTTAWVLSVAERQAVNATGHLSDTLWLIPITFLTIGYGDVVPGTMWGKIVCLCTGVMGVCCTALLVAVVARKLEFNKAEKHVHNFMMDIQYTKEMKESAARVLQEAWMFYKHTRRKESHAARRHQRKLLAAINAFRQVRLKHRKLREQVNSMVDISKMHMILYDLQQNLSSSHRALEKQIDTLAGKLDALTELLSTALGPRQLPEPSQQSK
T1 sequence (P22001 whole entry): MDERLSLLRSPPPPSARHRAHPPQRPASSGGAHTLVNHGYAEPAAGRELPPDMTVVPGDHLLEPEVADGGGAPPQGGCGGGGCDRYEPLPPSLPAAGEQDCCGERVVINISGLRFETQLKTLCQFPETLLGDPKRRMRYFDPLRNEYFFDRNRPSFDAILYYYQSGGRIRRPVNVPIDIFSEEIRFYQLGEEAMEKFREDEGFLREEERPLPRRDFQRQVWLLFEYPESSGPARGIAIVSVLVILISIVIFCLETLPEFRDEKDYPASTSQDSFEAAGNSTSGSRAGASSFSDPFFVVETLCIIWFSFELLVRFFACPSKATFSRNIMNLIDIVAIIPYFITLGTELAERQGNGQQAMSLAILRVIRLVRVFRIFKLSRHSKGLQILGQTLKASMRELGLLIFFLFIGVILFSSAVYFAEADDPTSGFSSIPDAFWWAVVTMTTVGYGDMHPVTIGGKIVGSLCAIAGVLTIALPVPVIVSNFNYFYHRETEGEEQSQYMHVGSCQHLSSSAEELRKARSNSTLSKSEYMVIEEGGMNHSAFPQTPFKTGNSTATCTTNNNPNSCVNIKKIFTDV

**Q.** For `Clc1ccccc1C(c1ccccc1)(c1ccccc1)n1cccn1`, which EC50 (HaCaT [1]) is on record?
**A.** The EC50 was 40 µM.

**Q.** And the EC50 (PBMC [2])?
**A.** The EC50 was 0.025 µM.

**Q.** What about the IC50 [3] of the same compound?
**A.** Its IC50 is 5 µM.

**Q.** And the Activity (PBMC [4])?
**A.** The Activity was “inactive”.

**Q.** For `O=C(CCC1CCCC1)C1c2ccccc2-c2ccccc2N1C(=O)c1ccco1` (configuration not stated), which inhibition [5] is on record?
**A.** Its inhibition is 11%.

**Q.** For `Clc1ccccc1C(c1ccccc1)(c1ccccc1)n1ccnc1` [CLOTRIMAZOLE], which EC50 (HaCaT [1]) is on record?
**A.** Its EC50 is 15 µM.

**Q.** What about the IC50 [3] of the same compound?
**A.** Its IC50 is 6 µM.

**Q.** What about the Activity (Mus musculus) of the same compound?
**A.** The Activity was 20%.

**Q.** And the CC50 [6]?
**A.** Its CC50 is 40 µM.

**Q.** What about the CC50 [7] of the same compound?
**A.** The CC50 was 40 µM.

**Q.** For `O=C1CN(S(=O)(=O)c2ccc([N+](=O)[O-])cc2)c2ccccc2-c2ccccc21`, which IC50 [3] is on record?
**A.** Its IC50 is over 10 µM.

**Q.** For `O=C1CN(S(=O)(=O)c2cccs2)c2ccccc2-c2ccccc21`, which IC50 [3] is on record?
**A.** Its IC50 is 13 µM.

**Q.** And the IC50 [8]?
**A.** Its IC50 is 2.4 µM.

**Q.** Which EC50 (HaCaT [1]) does the source give for `O=c1c2ccccc2c2ccccc2n1CCn1cccc1` here?
**A.** Its EC50 is 2.3 µM.

**Q.** What about the inhibition [9] of the same compound?
**A.** Its inhibition is 57%.

**Q.** And the inhibition [10]?
**A.** The inhibition was 57%.

**Q.** With `Cc1ccc(C(=O)N2CC(=O)c3ccccc3-c3ccccc32)cc1` as the compound, how does the IC50 [3] read?
**A.** The IC50 was 4 µM.

**Q.** What about the IC50 [8] of the same compound?
**A.** The IC50 was 16 µM.

**Q.** Which inhibition [5] does the source give for `O=C(CCc1ccccc1)C1c2ccccc2-c2ccccc2N1C(=O)c1ccco1` (configuration not stated) here?
**A.** The inhibition was 15%.

**Q.** With `O=c1[nH]c2ccccc2c2ccccc12` as the compound, how does the inhibition [9] read?
**A.** The inhibition was 12%.

**Q.** For `Cc1ccc(S(=O)(=O)N2CC(=O)c3ccccc3-c3ccccc32)cc1`, which EC50 (HaCaT [1]) is on record?
**A.** The EC50 was 8.4 µM.

**Q.** What about the EC50 (PBMC [2]) of the same compound?
**A.** Its EC50 is 2.5 µM.

**Q.** What about the IC50 [3] of the same compound?
**A.** The IC50 was 5.8 µM.

**Q.** And the Activity (Mus musculus)?
**A.** Its Activity is 20%.

**Q.** What about the IC50 [8] of the same compound?
**A.** Its IC50 is 2.1 µM.

**Q.** And the Activity (HaCaT [11])?
**A.** Its Activity is “Non-toxic”.

**Q.** What about the Activity (PBMC [4]) of the same compound?
**A.** Its Activity is “inactive”.

**Q.** What about the Activity [12] of the same compound?
**A.** The Activity was “Non-toxic”.

**Q.** What about the Activity (HaCaT [13]) of the same compound?
**A.** The Activity was “Non-toxic”.

**Q.** What does the source list for `CCCC(C)C(=O)N1c2ccccc2-c2ccccc2C1c1cccs1` (configuration not stated)?
**A.** IC50 [3]: < 2 µM; inhibition [5]: 59%

**Q.** With `O=c1ccc2c(OCCCCOc3ccccc3)c3ccoc3cc2o1` as the compound, how does the EC50 (PBMC [14]) read?
**A.** The EC50 was 1.2 µM.

**Q.** What about the EC50 (PBMC [15]) of the same compound?
**A.** Its EC50 is 0.4 µM.

**Q.** What about the IC50 [8] of the same compound?
**A.** The IC50 was 10 µM.

**Q.** What about the EC50 (PBMC [4]) of the same compound?
**A.** Its EC50 is 25 µM.

**Q.** What about the EC50 (PBMC [16]) of the same compound?
**A.** The EC50 was 0.5 µM.

**Q.** And the EC50 (PBMC [17])?
**A.** The EC50 was 0.43 µM.

**Q.** Which inhibition [5] does the source give for `COc1ccc(C(=O)C2c3ccccc3-c3ccccc3N2C(=O)c2ccco2)cc1` (configuration not stated) here?
**A.** The inhibition was 13%.

**Q.** With `CC(=O)N1c2ccccc2-c2ccccc2C1c1c[nH]c2ccccc12` (configuration not stated) as the compound, how does the IC50 [3] read?
**A.** Its IC50 is 5 µM.

**Q.** For `O=C(c1ccc[nH]1)C1c2ccccc2-c2ccccc2N1C(=O)c1ccco1` (configuration not stated), which inhibition [5] is on record?
**A.** The inhibition was 15%.

**Q.** With `O=C(c1cc(F)ccc1F)N1c2ccccc2-c2ccccc2C1c1cccs1` (configuration not stated) as the compound, how does the inhibition [5] read?
**A.** The inhibition was 27%.

**Q.** For `O=C(O)C(=O)C1c2ccccc2-c2ccccc2N1C(=O)c1ccco1` (configuration not stated), which inhibition [5] is on record?
**A.** The inhibition was 41%.

**Q.** For `O=C(c1ccc2c(c1)OCO2)C1c2ccccc2-c2ccccc2N1C(=O)c1ccco1` (configuration not stated), which inhibition [5] is on record?
**A.** The inhibition was 8%.

**Q.** With `O=C1CN(C(=O)c2cccc(Cl)c2)c2ccccc2-c2ccccc21` as the compound, how does the IC50 [3] read?
**A.** Its IC50 is 3.4 µM.

**Q.** What about the IC50 [8] of the same compound?
**A.** The IC50 was 1.3 µM.

**Q.** For `O=C1CN(S(=O)(=O)c2cccc(Cl)c2)c2ccccc2-c2ccccc21`, which IC50 [3] is on record?
**A.** The IC50 was 3.6 µM.

**Q.** With `COc1cccc(C(=O)C2c3ccccc3-c3ccccc3N2C(=O)c2ccco2)c1` (configuration not stated) as the compound, how does the inhibition [5] read?
**A.** The inhibition was 30%.
